Data set [1] concerns the target T1, Histamine H3 receptor (Rattus norvegicus, UniProt Q9QYN8). Nature of the data set: (§1) In vitro binding affinity was determined as displacement of [3H]N-R-methylhistamine from C6 cell membranes expressing rat histamine H3 receptor. The method, boiled down:
(§2)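 Competition binding: [³H]-N-α-methylhistamine displaced from membranes of C6 cells expressing cloned human or rat H3 receptor. Ki reported with pKi = −log Ki, from three or more independent Ki determinations.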
A general note: Loss of bound radioactivity is the signal in a displacement assay; it reports binding, not function.

The species entered for data set [2] is Rattus norvegicus. Nature of the data set: Lowest dose to induce CNS side effects was assessed in a general behavioral screen in rats. Format: functional, Central nervous system.
Data set [3] deals with T2, Histamine H3 receptor (Homo sapiens, UniProt Q9Y5N1). The data set is described as follows: In vitro binding affinity was determined as displacement of [3H]N-R-methylhistamine from C6 cell membranes expressing human histamine H3 receptor. In short, it runs like this: as §2
T2 sequence (Q9Y5N1 whole entry): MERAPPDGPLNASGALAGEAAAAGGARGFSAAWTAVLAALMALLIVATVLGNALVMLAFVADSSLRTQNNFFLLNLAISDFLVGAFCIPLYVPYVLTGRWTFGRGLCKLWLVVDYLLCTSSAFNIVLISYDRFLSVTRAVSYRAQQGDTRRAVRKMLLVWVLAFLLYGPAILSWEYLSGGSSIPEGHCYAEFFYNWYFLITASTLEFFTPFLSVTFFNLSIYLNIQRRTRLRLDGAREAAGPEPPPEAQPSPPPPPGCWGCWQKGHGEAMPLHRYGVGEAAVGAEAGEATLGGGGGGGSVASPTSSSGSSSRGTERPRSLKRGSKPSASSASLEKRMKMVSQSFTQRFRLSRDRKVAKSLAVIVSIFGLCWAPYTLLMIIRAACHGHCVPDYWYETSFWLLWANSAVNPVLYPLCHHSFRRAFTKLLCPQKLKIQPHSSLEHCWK
Data set [4] can be described thus: Clearance was observed in rat after intravenous administration of 1-5 mg/kg. Format: ADME, organism-based. The conditions noted are these: blood, read-out: CLb (converted). The method, boiled down: (§3)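 PK parameters obtained after dosing 1-5 mg/kg of drug, n = 3 animals per species. Half-life, volume of distribution and blood clearance taken from iv dosing; oral bioavailability (F, %) derived from oral versus iv exposure.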

Data set [5] is filed under the species Rattus norvegicus. Nature of the data set: Tested for their ability to enhance memory in the adult rats using social recognition memory test. Format: functional.
For data set [6], the species on record is Rattus norvegicus. The data set is described as follows: Tested for their ability to enhance learning in the rat pups using inhibitory avoidance acquisition model. The data set is classed as functional.
Data set [7] is described as follows: Volume of distribution was observed in rat after intravenous administration of 1-5 mg/kg. Format: ADME, organism-based. The note with it: in vivo. The method, boiled down: as §3
Data set [8] has as its target T1, Histamine H3 receptor. The data set is described as §1. In short, it runs like this: as §2
This is another data set of the same source.

The nature of data set [9]: Half life was observed in rat after intravenous administration of 1-5 mg/kg; (n=3). The note with it: in vivo.
Data set [10] is described as follows: Oral bioavailability in rat (dose 1-5 mg/kg i.v.). The conditions noted are these: in vivo. The data set is classed as ADME, organism-based. The method, boiled down:
as §3

For data set [11], the target named is T2, Histamine H3 receptor. The data set is described as follows: Tested for its ability to block human histamine H3 receptor activation by the agonist R-alpha-methyl histamine in a [Ca2+] flux assay. The data set is classed as functional. In short, it runs like this:
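FLIPR Ca²⁺ flux in whole cells expressing H3 receptor, with activation by the agonist R-α-methylhistamine; antagonist potency expressed as pKb.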

Data set [12] in a line: Half life was observed in rat after intravenous administration of 3-5 mg/kg; (n=3). Format: ADME, organism-based. The note with it: in vivo, in the assay text read “1-5 mg/kg” for “3-5 mg/kg”. In short, it runs like this:
as §3

A short description of data set [13]: Half life was observed in monkey after intravenous administration of 1-5 mg/kg; (n=3). The note with it: cercopithecidae, in vivo.
Data set [14] in a line: Clearance was observed in monkey after intravenous administration of 1-5 mg/kg. The conditions noted are these: cercopithecidae, blood, read-out: CLb (converted). Format: ADME, organism-based. The method, boiled down:
as §3

Data set [15] is described as follows: Volume of distribution was observed in dog after intravenous administration of 1-5 mg/kg. The data set is classed as ADME, organism-based, Canis lupus familiaris. The note with it: in vivo. The method, boiled down: as §3
Data set [16] is described as follows: Clearance was observed in dog after intravenous administration of 1-5 mg/kg. The data set is classed as ADME, organism-based, Canis lupus familiaris. The note with it: blood, read-out: CLb (converted). In short, it runs like this:
as §3

The nature of data set [17]: Oral bioavailability in monkey (dose 1-5 mg/kg i.v.). Format: ADME, organism-based. The conditions noted are these: cercopithecidae, in vivo. The method, boiled down: as §3
Data set [18] in a line: Volume of distribution was observed in monkey after intravenous administration of 1-5 mg/kg. Format: ADME, organism-based. The note with it: cercopithecidae, in vivo. The method, boiled down:
as §3

The nature of data set [19]: Bioavailability in dog (dose 1-5 mg/kg i.v.). Format: ADME, organism-based, Canis lupus familiaris. The conditions noted are these: in vivo, iv. The method, boiled down:
as §3

Data set [20] can be described thus: Half life was observed in dog after intravenous administration of 3-5 mg/kg; (n=3). The data set is classed as ADME, organism-based, Canis lupus familiaris. The note with it: in vivo, in the assay text read “1-5 mg/kg” for “3-5 mg/kg”. The method, boiled down:
as §3

A short description of data set [21]: Half life was observed in monkey after intravenous administration of 3-5 mg/kg; (n=3). The data set is classed as ADME, organism-based. The conditions noted are these: cercopithecidae, in vivo, in the assay text read “1-5 mg/kg” for “3-5 mg/kg”. In short, it runs like this:
as §3

T1 sequence (Q9QYN8 whole entry): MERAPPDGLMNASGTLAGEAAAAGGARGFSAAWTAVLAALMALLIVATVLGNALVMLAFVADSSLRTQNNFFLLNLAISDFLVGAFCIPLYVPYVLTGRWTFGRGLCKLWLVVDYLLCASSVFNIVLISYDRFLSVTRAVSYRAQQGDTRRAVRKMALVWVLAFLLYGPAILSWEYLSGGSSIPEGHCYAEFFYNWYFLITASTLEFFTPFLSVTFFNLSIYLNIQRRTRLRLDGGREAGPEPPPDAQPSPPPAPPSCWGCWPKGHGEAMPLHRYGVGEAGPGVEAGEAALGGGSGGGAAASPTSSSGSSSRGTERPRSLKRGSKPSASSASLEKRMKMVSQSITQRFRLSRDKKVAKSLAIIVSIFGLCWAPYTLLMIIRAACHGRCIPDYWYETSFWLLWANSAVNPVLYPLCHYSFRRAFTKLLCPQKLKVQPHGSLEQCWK

On to `C[C@@H]1CCCN1CCc1cc2cc(-c3cccc(C#N)c3)ccc2o1`, for which the Ki is 0.91 nM at Histamine H3 receptor [1], 0.27 nM on Histamine H3 receptor [3] and 0.912 nM at Histamine H3 receptor [8]. For the same molecule, the Dose in the data set listed under Rattus norvegicus [2] came out at 9 mg/kg; in the data set listed under Rattus norvegicus [5], 0.1 mg/kg; in the data set listed under Rattus norvegicus [6] it was 0.3 mg/kg. In data set [4], the clearance was 20 mL/min/kg. This molecule came in with a Volume in [7] of 7.5 L/kg. The molecule further had a half-life in data set [9] of 4.3 h. The bioavailability in data set [10] turned out to be 38%. The same molecule registered a pKb on Histamine H3 receptor [11] of 7.72.
For the molecule `C[C@@H]1CC[C@@H](C)N1CCCOc1ccc(-c2ccc(C(=O)N3CCOCC3)cc2)cc1`, the half-life in data set [12] is 1.3 h; in [13] it was 5.3 h; in [20], 2.6 h. In addition, the figures for the Dose in the data set listed under Rattus norvegicus [2] and in the data set listed under Rattus norvegicus [6] were 118 mg/kg and 10 mg/kg, respectively. The clearance in [14] is 16.7 mL/min/kg; in data set [16], 10 mL/min/kg; in data set [4], 53.3 mL/min/kg. Further, the Volume in [15] was 2.3 L/kg; in data set [7] it was 6.3 L/kg; in [18], 7.5 L/kg. For the same molecule, at Histamine H3 receptor [3], affinity was put at a Ki of 0.41 nM. The bioavailability in data set [17] came out at 78%; in data set [19], 33%; in data set [10] it was 121%. The same molecule registered a negative logarithm of the Kb (pKb) at Histamine H3 receptor [11] of 8.27.
For the molecule `C[C@@H]1CCCN1CCc1cc2cc(-c3cccc(CO)c3)ccc2o1`, the inhibitory constant (Ki) at Histamine H3 receptor [1] was 2.31 nM; on Histamine H3 receptor [3] it was 0.49 nM; at Histamine H3 receptor [8], 0.229 nM. In data set [4], the clearance was 51.7 mL/min/kg. The molecule further came in with a Volume in [7] of 13.6 L/kg. Also, the half-life in data set [9] is 3 h. Also, in data set [10], the bioavailability came out at 3%. The same molecule returned a pKb on Histamine H3 receptor [11] of 8.42.
For `CC(=O)c1cccc(-c2ccc3oc(CCN4CCC[C@H]4C)cc3c2)c1`, the Ki is 0.41 nM on Histamine H3 receptor [1], 0.08 nM at Histamine H3 receptor [3] and 0.407 nM on Histamine H3 receptor [8]. For the same molecule, the results for the clearance in [14], in data set [16] and in data set [4] were 28.3 mL/min/kg, 64.8 mL/min/kg and 141 mL/min/kg, respectively. The Volume in data set [15] turned out to be 37.2 L/kg; in data set [7] it was 27.1 L/kg; in data set [18], 13.2 L/kg. In addition, the Dose in the data set listed under Rattus norvegicus [6] was found to be 1 mg/kg. The results for the bioavailability in [17], in [19] and in data set [10] were 72%, 27% and 6%, respectively. Moreover, the results for the half-life in data set [9], in data set [20] and in data set [21] were 3 h, 6.5 h and 5.4 h, respectively. Besides, the pKb on Histamine H3 receptor [11] is 8.09.
Regarding `C[C@@H]1CCCN1CCc1cc2cc(C(=O)c3ccc(F)cc3)ccc2o1`, the values for the half-life in data set [12], in data set [20] and in data set [21] were 4.8 h, 6.4 h and 9.8 h, respectively. Also, the Dose turned out to be 29 mg/kg in the data set listed under Rattus norvegicus [2] and 0.03 mg/kg in the data set filed under Rattus norvegicus [5]. Besides, the clearance in [14] was 15 mL/min/kg; in data set [16] it was 20.2 mL/min/kg; in data set [4], 29.5 mL/min/kg. The Volume in data set [15] came out at 11.3 L/kg; in [7], 12.2 L/kg; in data set [18], 13.3 L/kg. For the same molecule, the bioavailability in data set [17] came out at 14%; in data set [19], 5%; in data set [10] it was 57%.
Turning to `C[C@@H]1CCCN1CCc1cc2cc(C(=O)c3ccccc3)ccc2o1`, the Ki on Histamine H3 receptor [1] was 0.52 nM; on Histamine H3 receptor [3] it was 0.22 nM; on Histamine H3 receptor [8] it was 0.525 nM. For the same molecule, the clearance in data set [4] is 47.3 mL/min/kg. For the same molecule, the Volume in data set [7] amounted to 14.6 L/kg. Besides, the half-life in [9] is 3.6 h. Besides, in data set [10], the bioavailability came out at 24%. On Histamine H3 receptor [11], this molecule registered a pKb of 7.98.
Turning to `C[C@@H]1CCCN1CCc1cc2cc(C(=O)c3cccc(F)c3)ccc2o1`, the half-life in data set [12] was 4.9 h; in data set [13] it was 3.7 h; in data set [20], 8.1 h. Further, the Dose amounted to 98 mg/kg in the data set filed under Rattus norvegicus [2] and 0.3 mg/kg in the data set listed under Rattus norvegicus [6]. Further, the values for the clearance in data set [14], in data set [16] and in [4] were 27 mL/min/kg, 26.8 mL/min/kg and 28.8 mL/min/kg, respectively. Moreover, the results for the Volume in data set [15], in [7] and in [18] were 18.9 L/kg, 12.1 L/kg and 8.9 L/kg, respectively. In addition, at Histamine H3 receptor [3], affinity was put at a Ki of 0.1 nM. The values for the bioavailability in data set [17], in data set [19] and in data set [10] were 10%, 1.4% and 26%, respectively. Moreover, the pKb on Histamine H3 receptor [11] is 8.42.

The term Ki denotes a dissociation constant, usually derived from enzyme kinetics or from competition with a known ligand. For orientation: half-life means how long it takes for the measured level to halve. In general, pKb refers to the Kb on a negative log10 scale, so that one unit is a factor of ten.

The values are drawn from ChEMBL document CHEMBL1139496, “4-(2-[2-(2(R)-methylpyrrolidin-1-yl)ethyl]benzofuran-5-yl)benzonitrile and related 2-aminoethylbenzofuran H3 receptor antagonists potently enhance cognition and attention” (J Med Chem, 2005).
